Data as given in ChEMBL document CHEMBL1132433, “6-Substituted 2-oxo-2H-1-benzopyran-3-carboxylic acid as a core structure for specific inhibitors of human leukocyte elastase” (J Med Chem, 1999).

Columns and labels:
[1] = target: T1, Neutrophil elastase (Homo sapiens) (UniProt P08246); test: Evaluated for the kinetic parameter Ki/KI(1/M.1/S) by its ability to inhibit the HLE(Human Leukocyte Elastase) enzyme [ki(se-1) andKi(uM)]
T1 sequence (whole entry): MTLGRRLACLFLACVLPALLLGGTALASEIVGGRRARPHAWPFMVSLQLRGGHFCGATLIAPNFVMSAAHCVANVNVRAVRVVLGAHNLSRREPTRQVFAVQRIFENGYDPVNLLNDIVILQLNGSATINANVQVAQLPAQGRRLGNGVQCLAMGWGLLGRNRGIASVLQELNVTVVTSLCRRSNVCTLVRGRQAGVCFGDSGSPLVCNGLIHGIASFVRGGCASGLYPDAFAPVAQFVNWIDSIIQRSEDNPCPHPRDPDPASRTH
Summary of the method: (§1)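 HLE, active-site titrated, assayed with MeO-Suc-AAPV-p-NA in 0.1 M Hepes, 0.5 M NaCl, 0.1% Tween 80, pH 8.0, 10% DMSO, 25 °C. Preincubation method ([HLE]0 20 nM, [I]0 1-10 µM) or progress curves (30 nM enzyme, [S]0 100 µM, [I]0 0.05-70 µM), 405 nm. Constants reflect the initial inactivation step. ki, KI fitted.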

[2] = target: Prothrombin (Homo sapiens) (UniProt P00734); test: Compound was evaluated for the kinetic parameter Ki/KI(1/M.1/S) by its ability to inhibit human thrombin
Summary of the method: (§2)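 Human thrombin, active-site titrated, with chromogenic substrate S-2238 in 0.01 M Hepes, 0.01 M Tris, 0.1 M NaCl, 0.1% PEG6000, pH 7.5, 10% DMSO, 25 °C. Preincubation method ([THR]0 1.45 nM, [I]0 1-10 µM) or progress curves ([THR]0 0.58 nM, [S]0 10 µM, [I]0 1-14 µM), absorbance at 405 nm. ki and KI fitted; ki/KI = kobs/[I] at low inhibitor.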

[3] = target: Chymotrypsinogen A (Bos taurus) (UniProt P00766); test: Compound was evaluated for the kinetic parameter Ki/KI(1/M.1/S) by its ability to inhibit the Alpha-CT (Bovine alpha-chymotrypsin) enzyme [ki(se-1) andKi(uM)]
[4] = target: T1, Neutrophil elastase (Homo sapiens); test: Evaluation of kinetic parameter Ki/KI(1/M.1/S) by its ability to inhibit the HLE(Human Leukocyte Elastase) enzyme.; summary of the method: as §1
[5] = target: Chymotrypsinogen A (Bos taurus) (UniProt P00766); test: Compound was evaluated for the kinetic parameter Ki/KI(1/M.1/S) by its ability to inhibit the Alpha-CT (Bovine alpha-chymotrypsin) enzyme.
[6] = target: T1, Neutrophil elastase (Homo sapiens); test: Compound was evaluated for the kinetic parameter Ki/KI(1/M.1/S) by its ability to inhibit the HLE(Human Leukocyte Elastase) enzyme; No inactivation at 10 uM; summary of the method: as §1
[7] = target: Chymotrypsinogen A (Bos taurus) (UniProt P00766); test: Evaluation of kinetic parameter Ki/KI(1/M.1/S) by its ability to inhibit the Alpha-CT (Bovine alpha-chymotrypsin) enzyme
[8] = target: Prothrombin (Homo sapiens) (UniProt P00734); test: Evaluation of kinetic parameter Ki/KI(1/M.1/S) by its ability to inhibit human thrombin.; summary of the method: as §2
[9] = target: Chymotrypsinogen A (Bos taurus) (UniProt P00766); test: Evaluation of kinetic parameter Ki/KI(1/M.1/S) by its ability to inhibit the Alpha-CT (Bovine alpha-chymotrypsin) enzyme; No inactivation at 10 uM
[10] = target: Chymotrypsinogen A (Bos taurus) (UniProt P00766); test: Compound was evaluated for the kinetic parameter Ki/KI(1/M.1/S) by its ability to inhibit the Alpha-CT (Bovine alpha-chymotrypsin) enzyme[ki(se-1) andKi(uM)]

SMILES | Ki/KI [4] [M⁻¹ s⁻¹] | Ki/KI [7] [M⁻¹ s⁻¹] | Ki/KI [8] | Ki/KI [9] | other results
O=C(Oc1cncc(Cl)c1)c1cc2cc(CCl)ccc2oc1=O | – | – | – | – | Ki/KI [1]: 64600 M⁻¹ s⁻¹; Ki/KI [2]: 200 M⁻¹ s⁻¹; Ki/KI [3]: 31000 M⁻¹ s⁻¹
O=C(Oc1ccccc1)c1cc2cc(CCl)ccc2oc1=O | 23 | – | – | – | Ki/KI [2]: 200 M⁻¹ s⁻¹; Ki/KI [5]: 100000 M⁻¹ s⁻¹
Cc1ccc(OC(=O)c2cc3cc(CCl)ccc3oc2=O)c([N+](=O)[O-])n1 | – | 1500 | – | – | Ki/KI [6]: No inactivation
O=C(Oc1ccccn1)c1cc2cc(CCl)ccc2oc1=O | 420 | 1670 | – | – | Ki/KI [2]: 240 M⁻¹ s⁻¹
CCC(=O)OCc1ccc2oc(=O)c(C(=O)Oc3cncc(Cl)c3)cc2c1 | 62000 | – | No inactivation | No inactivation | –
O=C(Oc1cccc(Cl)n1)c1cc2cc(CCl)ccc2oc1=O | 26000 | 107000 | – | – | Ki/KI [2]: 7200 M⁻¹ s⁻¹
CC(C)C(=O)OCc1ccc2oc(=O)c(C(=O)Oc3cncc(Cl)c3)cc2c1 | 45000 | – | No inactivation | No inactivation | –
O=C(Nc1cccnc1)c1cc2cc(CCl)ccc2oc1=O | – | – | – | – | Ki/KI [6]: No inactivation
NCc1ccc2oc(=O)c(C(=O)Oc3cncc(Cl)c3)cc2c1 | 9100 | – | No inactivation | No inactivation | –
O=C(Oc1cccnc1Br)c1cc2cc(CCl)ccc2oc1=O | – | – | – | – | Ki/KI [1]: 3000 M⁻¹ s⁻¹; Ki/KI [10]: 2700 M⁻¹ s⁻¹
Cc1cncc(OC(=O)c2cc3cc(CCl)ccc3oc2=O)c1 | 1000 | 2500 | No inactivation | – | –
O=C(Oc1cncc(Cl)c1)c1cc2cc(Br)ccc2oc1=O | 58000 | – | – | No inactivation | –
CCCC(=O)OCc1ccc2oc(=O)c(C(=O)Oc3cncc(Cl)c3)cc2c1 | 72700 | – | No inactivation | No inactivation | –
CC(C)(C)C(=O)OCc1ccc2oc(=O)c(C(=O)Oc3cncc(Cl)c3)cc2c1 | 95500 | – | No inactivation | No inactivation | –
Cc1cccc(OC(=O)c2cc3cc(CCl)ccc3oc2=O)n1 | 200 | 3300 | No inactivation | – | –
O=C(Oc1cncc(Cl)c1)c1cc2ccccc2oc1=O | 32800 | – | No inactivation | No inactivation | –
Cc1ccc2oc(=O)c(C(=O)Oc3cncc(Cl)c3)cc2c1 | 32500 | – | No inactivation | No inactivation | –
CC(=O)OCc1ccc2oc(=O)c(C(=O)Oc3cncc(Cl)c3)cc2c1 | 107000 | – | No inactivation | No inactivation | –
Cc1ccnc(OC(=O)c2cc3cc(CCl)ccc3oc2=O)c1 | 300 | 5950 | – | – | Ki/KI [2]: 3900 M⁻¹ s⁻¹
Cc1ccc(OC(=O)c2cc3cc(CCl)ccc3oc2=O)cn1 | – | 1000 | No inactivation | – | Ki/KI [6]: No inactivation
O=C(Nc1cccnc1Cl)c1cc2cc(CCl)ccc2oc1=O | – | – | – | No inactivation | Ki/KI [6]: No inactivation
O=C(Oc1cccnc1[N+](=O)[O-])c1cc2cc(CCl)ccc2oc1=O | 4000 | 4500 | – | – | –
O=C(Oc1cccnc1)c1cc2cc(CCl)ccc2oc1=O | – | – | No inactivation | – | Ki/KI [1]: 770 M⁻¹ s⁻¹; Ki/KI [3]: 14800 M⁻¹ s⁻¹
O=C(Oc1cccnc1Cl)c1cc2cc(CCl)ccc2oc1=O | 3310 | 4300 | – | – | –
COc1ccc(NC(=O)c2cc3cc(CCl)ccc3oc2=O)cn1 | – | – | – | No inactivation | Ki/KI [6]: No inactivation
O=C(Oc1ccc(Cl)cn1)c1cc2cc(CCl)ccc2oc1=O | 110 | 2500 | No inactivation | – | –
